Assay results: PubChem BioAssay AID977616 (Broad Institute, 2014)
Activity calls are given as the source filed them.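 How the source made its calls: active means falling-signal curve whose AC50 is at most twice the highest valid dose tested; inconclusive means flat fit showing 30 to 70% signal loss, or poor fit; inactive means the rest, including opposite-direction effects.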

Assays:
[1] = viability loss in hepatoma cells – cell-based, CellTiter-Glo luminescence, dry powder, set 14, cytotoxicity control, dose response (AID 977616); settings: HepG2 viability, CellTiter-Glo ATP luminescence, 72 h
Method in brief: (§1)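 Test system: Wild-type HepG2 cells | Amount: 2000 HepG2 cells per well | Dosing: Compound tested at multiple concentrations (dose series) | Timing: Seeding 24 h pre-dose, 72 h exposure, 37 °C, 5% CO2 | Technique: CellTiter-Glo luminescence, reagent diluted 1:1 in PBS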

[2] = system: HepG2 viability, CellTiter-Glo ATP luminescence, 72 h; experiment: as above
Method in brief: as §1

Row | SMILES | activity change, negative = cytotoxicity ([1]; at 26 µM (top of the series)) | AC50 [2] | also measured
1 | C[C@H]1CN([C@@H](C)CO)S(=O)(=O)c2ccc(Br)cc2O[C@H]1CN(C)Cc1ccc(-c2ccccc2)cc1 | 14.1% (inactive) | – | –
2 | C[C@@H](O)C#Cc1ccc2c(c1)O[C@@H](CN(C)S(=O)(=O)c1ccc(-c3ccccc3)cc1)[C@@H](C)CN([C@@H](C)CO)S2(=O)=O | -8.38% (inactive) | – | –
3 | C[C@@H](O)C#Cc1ccc2c(c1)O[C@H](CN(C)Cc1ccc(-c3ccccc3)cc1)[C@@H](C)CN([C@@H](C)CO)S2(=O)=O | – | 20 µM | –
4 | C[C@H](O)C#Cc1ccc2c(c1)O[C@H](CN(C)Cc1ccc(-c3ccccc3)cc1)[C@H](C)CN([C@@H](C)CO)S2(=O)=O | -13.4% (inactive) | – | –
5 | C[C@@H](O)C#Cc1ccc2c(c1)O[C@@H](CN(C)Cc1ccc(-c3cccc(Cl)c3)cc1)[C@@H](C)CN([C@@H](C)CO)S2(=O)=O | – | 25.4 µM | –
6 | C[C@H](O)C#Cc1ccc2c(c1)O[C@H](CN(C)Cc1ccc(-c3ccccc3)cc1)[C@@H](C)CN([C@@H](C)CO)S2(=O)=O | – | 4.56 µM | –
7 | C[C@H](O)C#Cc1ccc2c(c1)O[C@@H](CN(C)Cc1ccc(-c3ccccc3)cc1)[C@H](C)CN([C@H](C)CO)S2(=O)=O | – | 19.2 µM | –
8 | C[C@@H]1CN([C@@H](C)CO)S(=O)(=O)c2ccc(C#C[C@@H](C)O)cc2O[C@H]1CN(C)Cc1ccc(-c2ccccc2)cc1 | – | 17.8 µM | –
9 | CO[C@H]1CN(C)C(=O)c2ccc(NC(=O)c3ccc(F)cc3)cc2OC[C@H](C)N(C(=O)c2ccc(F)cc2)C[C@@H]1C | 11.6% (inactive) | – | –
10 | CNC[C@@H]1Oc2cc(Br)ccc2S(=O)(=O)N([C@@H](C)CO)C[C@@H]1C | -25.9% (inactive) | – | –
11 | C[C@@H](O)C#Cc1ccc2c(c1)O[C@@H](CN(C)Cc1ccc(-c3ccccc3Cl)cc1)[C@@H](C)CN([C@@H](C)CO)S2(=O)=O | – | 25.9 µM | –
12 | C[C@H](O)C#Cc1ccc2c(c1)O[C@@H](CN(C)Cc1ccc(-c3ccccc3)cc1)[C@@H](C)CN([C@H](C)CO)S2(=O)=O | – | – | activity change, negative = cytotoxicity ([1]; at 12 µM (top of the series)): -7.08% (inactive)
13 | C[C@H](O)C#Cc1ccc2c(c1)O[C@@H](CN(C)Cc1ccc(-c3ccccc3)cc1)[C@H](C)CN([C@@H](C)CO)S2(=O)=O | – | 19.7 µM | –
14 | C[C@H](O)C#Cc1ccc2c(c1)O[C@H](CN(C)Cc1ccc(-c3ccccc3)cc1)[C@@H](C)CN([C@H](C)CO)S2(=O)=O | – | 21.2 µM | –
15 | C[C@@H]1CN([C@H](C)CO)S(=O)(=O)c2ccc(C#C[C@@H](C)O)cc2O[C@@H]1CN(C)Cc1ccc(-c2ccccc2)cc1 | -8.68% (inactive) | – | –
16 | COc1cccc(-c2ccc(CN(C)C[C@@H]3Oc4cc(C#C[C@@H](C)O)ccc4S(=O)(=O)N([C@@H](C)CO)C[C@@H]3C)cc2)c1 | – | 22.5 µM | –
17 | COc1ccccc1-c1ccc(CN(C)C[C@@H]2Oc3cc(C#C[C@@H](C)O)ccc3S(=O)(=O)N([C@@H](C)CO)C[C@@H]2C)cc1 | – | 20.4 µM | –
18 | C[C@H]1CN([C@@H](C)CO)S(=O)(=O)c2ccc(-c3ccc(O)cc3)cc2O[C@H]1CN(C)Cc1ccc(-c2ccccc2)cc1 | – | > 52 µM (inactive) | –
19 | COc1ccc(-c2ccc(CN(C)C[C@@H]3Oc4cc(C#C[C@@H](C)O)ccc4S(=O)(=O)N([C@@H](C)CO)C[C@@H]3C)cc2)cc1 | – | 20.2 µM | –
20 | C[C@@H](O)C#Cc1ccc2c(c1)O[C@@H](CN(C)Cc1cccnc1)[C@@H](C)CN([C@@H](C)CO)S2(=O)=O | 2.57% (inactive) | – | –
21 | C[C@@H](O)C#Cc1ccc2c(c1)O[C@@H](CN(C)Cc1ccc(-c3ccc(Cl)cc3)cc1)[C@@H](C)CN([C@@H](C)CO)S2(=O)=O | – | 21.6 µM | –
22 | C[C@@H](O)C#Cc1ccc2c(c1)O[C@@H](CN(C)Cc1ccncc1)[C@@H](C)CN([C@@H](C)CO)S2(=O)=O | -6.07% (inactive) | – | –
23 | C[C@H](CO)N1C[C@H](C)[C@H](CN(C)Cc2ccc(-c3ccccc3)cc2)Oc2cc(C#C[C@@H](C)O)ccc2S1(=O)=O | 0.52% (inactive) | – | –
24 | Cc1cccc(-c2ccc(CN(C)C[C@@H]3Oc4cc(C#C[C@@H](C)O)ccc4S(=O)(=O)N([C@@H](C)CO)C[C@@H]3C)cc2)c1 | – | 23.1 µM | –
25 | C[C@H](O)C#Cc1ccc2c(c1)O[C@@H](CN(C)Cc1ccc(-c3ccccc3)cc1)[C@@H](C)CN([C@@H](C)CO)S2(=O)=O | – | > 52 µM (inactive) | –
